The nature of data set [1]: (§1) Inhibition of Dengue virus 2 NS2B-NS3 protease preincubated for 15 mins before Dabcyl- Lys-Gln-Arg-Arg-Gly-Arg-Ile-Glu-Edans substrate addition by fluorimetric assay. Set-up: species or system dengue virus type 2.
Data set [2] concerns dengue virus type 2. The experiment in a line: Inhibition of Dengue virus 2 NS2B-NS3 protease at 100 uM preincubated for 15 mins before Dabcyl- Lys-Gln-Arg-Arg-Gly-Arg-Ile-Glu-Edans substrate addition by fluorimetric assay.
Data set [3] is described as follows: Selectivity index, ratio of CC50 for BHK cells to IC50 for Dengue virus 2 infected in BHK-D2RepT cells. Type of data set: functional. Put shortly: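 Selectivity index = CC50 / IC50. CC50 is from the 48 h MTT assay in nontransfected BHK cells; IC50 is from the 48 h luciferase read in BHK-D2RepT replicon cells, 96-well format.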
The subject of data set [4] is dengue virus type 2. The experiment in a line: Antiviral activity against Dengue virus 2 infected in BHK-D2RepT cells assessed as reduction in viral replication incubated for 48 hrs by luciferase reporter replicon-based assay. Type of data set: functional, organism-based. A digest of the protocol:
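Cells used were BHK-D2RepT: BHK carrying a DENV-2 (New Guinea C) firefly-luciferase replicon, maintained in DMEM/10% FBS/200 μg/mL G418. Seeded at 5×10⁴ cells/well for 24 h, then exposed to compound for 48 h (DMSO <0.2%). Medium was replaced before the Bright-Glo luciferase read. Triplicate wells with six control wells. IC50 is the concentration giving 50% of control luciferase signal; mean of three independent experiments.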
(A reporter such as luciferase makes a cellular process visible.)

Data set [5] is described as follows: Cytotoxicity against BHK cells incubated for 48 hrs by MTT assay. The settings on record: hamster. Type of data set: cell-based, Mesocricetus auratus. A digest of the protocol:
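Nontransfected BHK cells, about 5×10⁴ per well, were treated the next day with various compound concentrations for 48 h. Viability was measured by MTT. CC50 is the concentration giving 50% of control cell number; mean of three independent experiments.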
Background: Tetrazolium dyes change colour on reduction, which living cells bring about.

Data set [6] has as its system dengue virus type 2. The description is as §1.
The test system of data set [7] is dengue virus type 2. In words: Inhibition of Dengue virus 2 NS2B-NS3 protease at 50 uM preincubated for 15 mins before substrate addition.
Data set [8] has as its system dengue virus type 2. The experiment in a line: Inhibition of Dengue virus 2 NS2B-NS3 protease at 12.5 uM preincubated for 15 mins before substrate addition.
Data set [9] deals with dengue virus type 2. In words: Inhibition of Dengue virus 2 NS2B-NS3 protease at 25 uM preincubated for 15 mins before substrate addition.

In data set [1], `CCOC(=O)c1cc(/C=N/NC(=O)c2ccc3c(c2)OCO3)c(O)c(/C=N/NC(=O)c2ccc3c(c2)OCO3)c1` yielded an IC50 above 100 µM. The compound also gave an inhibition with dengue virus type 2 [2] of 35.4%.
`CCOC(=O)c1cc(/C=N/Nc2ccc([N+](=O)[O-])cc2)c(O)c(/C=N/Nc2ccc([N+](=O)[O-])cc2)c1`: in data set [1], the midpoint of inhibition, the IC50, lay at 14.6 µM.
Take `O=C(N/N=C\Cc1ccccc1)c1cc(/C=N/Nc2cccc(C(F)(F)F)c2)nc2ccccc12`: in [3], the “Ratio CC50/IC50” value was determined as 0.2. In addition, the IC50 in data set [1] is 19.8 µM; in the data set with dengue virus type 2 [4], 73.4 µM. The same compound showed a CC50 at 48 h in data set [5] of 16.4 µM.
In turn, `CCNC(=S)N/N=C\c1cc(C(=O)OCC)cc(/C=N\NC(=S)NCC)c1O` displayed an IC50 in data set [1] above 100 µM. In the data set with dengue virus type 2 [2], this compound returned an inhibition of 28.2%.
For `O=C(NCCCc1ccccc1)c1cc(/C=N/Nc2cccc(Cl)c2)nc2ccccc12`, in that order: above 100 µM and 32.1%.
As for `O=C(N/N=C\Cc1ccccc1)c1cc(/C=N/Nc2cccc(Cl)c2)nc2ccccc12`, the “Ratio CC50/IC50” value in data set [3] was 0.3. The IC50 stood at 28.1 µM in data set [1] and 61.3 µM in the data set with dengue virus type 2 [4]. The compound further displayed a half-maximal cytotoxic concentration (CC50) at 48 h in data set [5] of 19.7 µM.
For `CCOC(=O)c1cc(/C=N/Nc2nc3ccccc3[nH]2)cc(/C=N/Nc2nc3ccccc3[nH]2)c1`, the IC50 in data set [1] turned out to be 29.5 µM.
Compound `NS(=O)(=O)c1ccc(N/N=C/c2cc(C(=O)N/N=C\Cc3ccccc3)c3ccccc3n2)cc1` yielded an IC50 in data set [1] above 100 µM. This compound also returned an inhibition with dengue virus type 2 [2] of 31.1%.
Consider `CCOC(=O)c1cc(C)c(O)c(/C=N/Nc2nc3ccccc3[nH]2)c1`, for which the IC50 in data set [1] was 48.6 µM.
For `O=C(N/N=C\Cc1ccccc1)c1cc(/C=N/Nc2cccc(Br)c2)nc2ccccc12`, in data set [3], the “Ratio CC50/IC50” value is recorded as above 4.1. For the same compound, the IC50 in data set [1] stood at 9.45 µM; in the data set with dengue virus type 2 [4] it was 24.7 µM. Besides, in [5], the CC50 at 48 h was above 100 µM.
Compound `O=C(NCCCc1ccccc1)c1cc(/C=N/Nc2cccc(Br)c2)nc2ccccc12` gave an IC50 in data set [1] above 100 µM. The inhibition in the data set with dengue virus type 2 [2] is 24.2%.
`O=C(N/N=C\C=C\c1ccccc1)c1cc(/C=N/Nc2cccc(C(F)(F)F)c2)nc2ccccc12`: the IC50 in data set [1] is above 100 µM. In the data set with dengue virus type 2 [2], this compound came in with an inhibition of 27.4%.
Consider `CCOC(=O)c1cc(/C=N/Nc2nc3ccccc3[nH]2)c(O)c(/C=N/Nc2nc3ccccc3[nH]2)c1`, for which the “Ratio CC50/IC50” value in data set [3] worked out at 0.4. In addition, in the data set on dengue virus type 2 [6], the inhibition entry is “Dose-dependent effect”. Moreover, the IC50 is 13.1 µM in data set [1] and 35.9 µM in the data set with dengue virus type 2 [4]. The CC50 at 48 h in [5] was found to be 12.6 µM.
Regarding `COc1c(C)c2c(c(O)c1C/C=C(\C)CCC(=O)O)C(=O)OC2` [MYCOPHENOLIC ACID], the “Ratio CC50/IC50” value in data set [3] amounted to 2.7. Also, the IC50 in the data set on dengue virus type 2 [4] was 0.7 µM. The midpoint of cytotoxicity in data set [5], the CC50 at 48 h, lay at 1.9 µM.
In data set [1], `O=C(NCCCCc1ccccc1)c1cc(/C=N/Nc2cccc(Br)c2)nc2ccccc12` came in with an IC50 above 100 µM. This compound also registered an inhibition in the data set on dengue virus type 2 [2] of 30.6%.
`NS(=O)(=O)c1ccc(N/N=C/c2cc(C(=O)N/N=C\C=C\c3ccccc3)c3ccccc3n2)cc1`: the inhibition in the data set with dengue virus type 2 [7] is 63.3%; with dengue virus type 2 [6], “Dose-dependent effect”; in the data set on dengue virus type 2 [8], 21.4%; with dengue virus type 2 [9] it was 37.1%. In addition, the IC50 in data set [1] is 7.46 µM.
Compound `O=C(N/N=C\CCc1ccccc1)c1cc(/C=N/Nc2cccc(Br)c2)nc2ccccc12` gave an IC50 in data set [1] of 19.9 µM.
Same read-out and setting: then `O=C(N/N=C\C=C\c1ccccc1)c1cc(/C=N/Nc2cccc(Cl)c2)nc2ccccc12`, with 14.3 µM.
In data set [1], `NS(=O)(=O)c1ccc(N/N=C/c2cc(C(=O)NCCCCc3ccccc3)c3ccccc3n2)cc1` had an IC50 above 100 µM. Further, the inhibition with dengue virus type 2 [2] is 29.4%.
On to `O=C(O)c1cccc(N/N=C/c2cc(C(=O)NCCCc3ccccc3)c3ccccc3n2)c1`, for which the “Ratio CC50/IC50” value in data set [3] was 2.1. Besides, the results for the IC50 (in data set [1]; with dengue virus type 2 [4]) were 41.2 µM and 30.9 µM, respectively. In data set [5], the CC50 at 48 h amounted to 64.3 µM.
Take `NS(=O)(=O)c1ccc(N/N=C/c2cc(C(=O)N/N=C\CCc3ccccc3)c3ccccc3n2)cc1`: the IC50 in [1] is 36 µM.
Compound `O=C(N/N=C\CCc1ccccc1)c1cc(/C=N/Nc2cccc(C(F)(F)F)c2)nc2ccccc12` showed an IC50 in data set [1] above 100 µM. In addition, the inhibition in the data set on dengue virus type 2 [2] came to 20.9%.
On to `O=C(N/N=C\C=C\c1ccccc1)c1cc(/C=N/Nc2cccc([N+](=O)[O-])c2)nc2ccccc12`, for which the “Ratio CC50/IC50” value in data set [3] is on record as 0.3. The IC50 turned out to be 22 µM in data set [1] and 74.9 µM with dengue virus type 2 [4]. The compound further gave a CC50 at 48 h in data set [5] of 25 µM.
`CCOC(=O)c1cc(/C=N\NC(N)=S)c(O)c(/C=N\NC(N)=S)c1` had an IC50 in data set [1] above 100 µM. The compound further gave an inhibition in the data set on dengue virus type 2 [2] of 24.4%.
Taken in the same sequence, the figures for `NS(=O)(=O)c1ccc(N/N=C/c2cc(C(=O)NCCCc3ccccc3)c3ccccc3n2)cc1` were above 100 µM and 20.6%.
`CCOC(=O)c1cc(/C=N/N2C(=O)c3ccccc3C2=O)c(O)c(/C=N/N2C(=O)c3ccccc3C2=O)c1` gave an IC50 in [1] above 100 µM. This compound also returned an inhibition in the data set on dengue virus type 2 [2] of 28%.
`CCOC(=O)c1cc(/C=N/Nc2ccc(C(C)C)cc2)c(O)c(/C=N/Nc2ccc(C(C)C)cc2)c1`: in [3], the “Ratio CC50/IC50” value is recorded as 3.7. The IC50 in [1] amounted to 39.5 µM; in the data set with dengue virus type 2 [4], 8 µM. The same compound yielded a CC50 at 48 h in [5] of 29.7 µM.
In data set [1], `CCOC(=O)c1cc(/C=N/NC(=O)Nc2ccccc2)c(O)c(/C=N/NC(=O)Nc2ccccc2)c1` registered a concentration for half-maximal inhibition (IC50) above 100 µM. The same compound had an inhibition in the data set with dengue virus type 2 [2] of 44.1%.
Compound `O=C(CCCC(=O)/C(=C\c1ccc2c(c1)OCO2)CC(=O)c1ccccc1)OCCCl` displayed an IC50 in [1] of 242 µM.
As for `O=C(O)c1cccc(N/N=C/c2cc(C(=O)NCCCCc3ccccc3)c3ccccc3n2)c1`, in [3], the “Ratio CC50/IC50” value came to 4.5. Further, the IC50 was found to be 35.3 µM in [1] and 11 µM in the data set with dengue virus type 2 [4]. The same compound showed a CC50 at 48 h in data set [5] of 49.7 µM.
In [1], `NS(=O)(=O)c1ccc(N/N=C/c2cc(C(=O)N/N=C/c3cccc(O)c3)c3ccccc3n2)cc1` yielded an IC50 of 7.83 µM.
With `Oc1c(/C=N/Nc2nc3ccccc3[nH]2)cccc1/C=N/Nc1nc2ccccc2[nH]1`, the IC50 in data set [1] is above 100 µM. In addition, the inhibition in the data set on dengue virus type 2 [2] amounted to 31.9%.
`O=C(N/N=C/CCc1ccccc1)c1cc(/C=N/Nc2cccc(Cl)c2)nc2ccccc12`: the IC50 in data set [1] stood at 29 µM.
On the same count and under the same terms, then `COc1ccc(-c2csc(N3N=C(c4ccc([N+](=O)[O-])cc4)/C(=N\Nc4ccc(C(N)=O)cc4)C3=O)n2)cc1`, with 220 µM.
For `COc1cc(/C=C/C(=O)CC(=O)/C=C/c2ccc(O)c(OC)c2)ccc1O` [CURCUMIN], in [3], the “Ratio CC50/IC50” value is recorded as 3.5. Further, the IC50 in the data set on dengue virus type 2 [4] was found to be 4.2 µM. Moreover, the CC50 at 48 h in [5] came to 14.8 µM.

One may read the IC50 as the midpoint of a concentration-inhibition curve. For orientation: inhibition means the share of the control response that was lost under treatment. What is called CC50 is the concentration giving 50% cytotoxicity.

These data come from ChEMBL document CHEMBL2163279, “Discovery of novel small molecule inhibitors of dengue viral NS2B-NS3 protease using virtual screening and scaffold hopping” (J Med Chem, 2012).
